Data on twelve molecules can be found in ChEMBL document CHEMBL1125777, “Nonpeptidic angiotensin II antagonists: synthesis and in vitro activity of a series of novel naphthalene and tetrahydronaphthalene derivatives” (J Med Chem, 1991).

For assay [1], the species on record is Oryctolagus cuniculus. The assay can be described thus: Inhibition of all induced contractions of rabbit aortic rings. The following applies: Aorta. The class given is functional. Put shortly: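 Thoracic aorta rings (2-3 mm) from male Chinchilla rabbits (2-2.5 kg), 2 g resting tension, modified Krebs-Henseleit, 37 °C, 95% O2/5% CO2, equilibrated ≥1 h. Isometric contraction to 10 nM angiotensin II every 20 min. After two control responses, graded compound concentrations (3-4 per ring) applied 5 min before each challenge. DMSO vehicle controls.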

In assay [2] the target is T1, Type-1 angiotensin II receptor B (Rattus norvegicus, UniProt P29089).
T1 sequence (P29089 whole entry): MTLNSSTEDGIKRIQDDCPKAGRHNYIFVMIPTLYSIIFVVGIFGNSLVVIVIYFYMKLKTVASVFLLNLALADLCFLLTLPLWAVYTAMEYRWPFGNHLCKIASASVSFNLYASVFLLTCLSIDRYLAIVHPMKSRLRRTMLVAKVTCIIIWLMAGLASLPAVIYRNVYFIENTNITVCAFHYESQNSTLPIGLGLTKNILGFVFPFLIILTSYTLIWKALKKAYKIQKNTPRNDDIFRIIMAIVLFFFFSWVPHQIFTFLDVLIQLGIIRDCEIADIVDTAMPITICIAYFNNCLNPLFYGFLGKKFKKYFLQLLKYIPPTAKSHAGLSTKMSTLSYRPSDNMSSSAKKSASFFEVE
The assay can be described thus: Binding affinity against angiotensin II receptor in rat smooth muscle cell preparations. A digest of the protocol:
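Membranes from cultured rat aortic smooth muscle cells (passages 5-20, DMEM with 15% FCS). Bound/free separated by filtration, filter radioactivity counted. Nonspecific binding defined with 1 μM unlabeled AII. IC50 from four-parameter logistic fit. Duplicate tests.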

For assay [3], the target named is T1, Type-1 angiotensin II receptor B. The assay can be described thus: Binding affinity against Angiotensin II receptor in rat smooth muscle cell preparations. A digest of the protocol:
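Membranes from cultured rat aortic smooth muscle cells (passages 5-20, DMEM with 15% FCS). 20-60 μg protein incubated 60 min at 25 or 30 °C with radiotracer (150 pM) and varying unlabeled competitor concentrations. Bound/free separated by filtration, filter radioactivity counted. Nonspecific binding defined with 1 μM unlabeled AII. IC50 from four-parameter logistic fit. Duplicate tests.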

In general, IC50 refers to the concentration at which inhibition is half-maximal. Higher therefore signals a need for much substance. Regarding `CCCCc1nc(Cl)c(CO)n1Cc1ccc2c(c1)CCC(C(=O)O)C2` (stereo not given), the IC50 in assay [1] is 1200 nM; in assay [2], 8900 nM.

Take `CCCCc1nc(Cl)c(CO)n1Cc1cccc2c(-c3nn[nH]n3)cccc12`: the IC50 was 700 nM in assay [1] and 1100 nM in assay [2].

Regarding `CCCCc1nc(CO)c(Cl)n1Cc1ccc2c(c1)CCC(c1nnn[nH]1)C2` (stereo not given), the IC50 in assay [1] came out at 560 nM.

Regarding `CCCCc1nc(CO)c(Cl)n1Cc1ccc2c(c1)CCC(C)(C(=O)O)C2` (stereo not given), the IC50 in assay [1] came to 2700 nM; in assay [2] it was 2800 nM.

Consider `CCCCc1nc(CO)c(Cl)n1Cc1ccc2c(c1)CCC(C(=O)O)C2` (stereo not given), for which the IC50 in assay [1] came out at 300 nM; in assay [2], 1100 nM.

On to `CCCCc1nc(CO)c(Cl)n1Cc1ccc2cc(-c3nnn[nH]3)ccc2c1`, for which the results for the half-maximal inhibitory concentration (IC50) in assay [1] and in assay [3] were 120 nM and 200 nM, respectively.

`CCCCc1nc(Cl)c(CO)n1Cc1ccc(-c2ccccc2-c2nnn[nH]2)cc1` [LOSARTAN]: inhibition in assay [1] was half-maximal at 24 nM (IC50).

`CCCCc1nc(Cl)c(CO)n1Cc1cccc2cc(-c3nnn[nH]3)ccc12`: the IC50 was 2600 nM in assay [1] and 4100 nM in assay [2].

Turning to `CCCCc1nc(Cl)c(CO)n1Cc1ccc2cc(-c3nn[nH]n3)ccc2c1`, the IC50 was found to be 1600 nM in assay [1] and 600 nM in assay [2].

In the case of `CCCCc1nc(Cl)c(CO)n1Cc1ccc2ccc(-c3nn[nH]n3)cc2c1`, the IC50 in assay [3] is 20000 nM.

On to `CCCCc1nc(Cl)c(CO)n1Cc1ccc2c(c1)CCC(c1nnn[nH]1)C2` (stereo not given), for which the IC50 in assay [1] was found to be 1900 nM; in assay [2], 5400 nM.

For `CCCCc1nc(Cl)c(CO)n1Cc1ccc2c(c1)CCC(C)(C(=O)O)C2` (stereo not given), in assay [1], half-maximal inhibition (IC50) required 2200 nM.
